Test results published in ChEMBL document CHEMBL3864128, “Syntheses of new 3-thiazolyl coumarin derivatives, in vitro α-glucosidase inhibitory activity, and molecular modeling studies” (Eur J Med Chem, 2016).

Assay: Inhibition of alpha-glucosidase (unknown origin) using PNP glycoside as substrate preincubated for 30 mins followed by substrate addition after 60 mins by spectrophotometric analysis
Design: species or system Homo sapiens
In short: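 Enzyme activity run in 50 mM phosphate buffer, pH 6.8, containing 5% v/v DMSO. Inhibitors pre-incubated with enzyme 30 min at 37 °C, then PNP glycoside substrate added and reaction run 60 min at 37 °C. Absorbance read at 400 nm. Triplicate runs at five concentrations spanning the IC50 estimated in a first round; means adopted.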

SMILES | IC50 [µM]
CC(C)(C)c1ccc(C(=O)Nn2c(-c3cc4ccccc4oc3=O)cs/c2=N\c2ccc(Cl)c(Cl)c2)cc1 | 0.78
COc1ccc(/N=c2\scc(-c3cc4ccccc4oc3=O)n2NC(=O)c2ccccc2)cc1 | 6.5
COc1ccc(/N=c2\scc(-c3cc4ccccc4oc3=O)n2NC(=O)c2ccc(C(C)(C)C)cc2)cc1 | 1.4
COc1ccc(/N=c2\scc(-c3cc4ccccc4oc3=O)n2NC(=O)c2ccccc2O)cc1 | 1.1
O=C(Nn1c(-c2cc3ccccc3oc2=O)cs/c1=N\c1cccc(Br)c1)c1ccccc1O | 4.06
COc1ccc(C(=O)Nn2c(-c3cc4ccccc4oc3=O)cs/c2=N\c2ccc(Cl)c(Cl)c2)c(OC)c1 | 2.5
COc1ccc(/N=c2\scc(-c3cc4ccccc4oc3=O)n2NC(=O)c2ccc(OC)cc2OC)cc1 | 7.4
COc1ccc(/N=c2\scc(-c3cc4ccccc4oc3=O)n2NC(=O)c2ccccc2OC)cc1 | 16.2
O=C(Nn1c(-c2cc3ccccc3oc2=O)cs/c1=N\c1ccc(Cl)c(Cl)c1)c1ccccc1O | 0.12
COc1ccc(/N=c2\scc(-c3cc4ccccc4oc3=O)n2NC(=O)c2cc(OC)cc(OC)c2)cc1 | 8.1
COc1cc(OC)cc(C(=O)Nn2c(-c3cc4ccccc4oc3=O)cs/c2=N\c2cccc(Br)c2)c1 | 9.19
COc1ccc(/N=c2\scc(-c3cc4ccccc4oc3=O)n2NC(=O)c2ccc(OC)cc2)cc1 | 3.6
COc1ccc(/N=c2\scc(-c3cc4ccccc4oc3=O)n2NC(=O)c2ccc(Br)cc2)cc1 | 9.45
COc1ccc(/N=c2\scc(-c3cc4ccccc4oc3=O)n2NC(=O)c2ccc(C)cc2C)cc1 | 2.9
